Measured values: ChEMBL document CHEMBL3414433, “Discovery and profiling of a selective and efficacious Syk inhibitor” (J Med Chem, 2015)
Calls of active or inactive are those of the source. No cut-off for these calls is given here.

Experiments:
[1] = Oral bioavailability in Sprague-Dawley rat at 3 mg/kg administered as cassette dosing; assay type: ADME, organism-based; conditions: in vivo
Outline: (§1)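 Rats were dosed i.v. at 1 mg/kg in NMP/PEG200 (3:7) and p.o. at 3 mg/kg in CMC/water/Tween (0.5:99:0.5). PK parameters were derived from blood concentration–time curves for both routes.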

[2] = Drug uptake in blood of Lewis rat collagen-induced arthritis model at 30 mg/kg, po qd administered on day 15 post immunization measured at 24 hrs on day 18; assay type: ADME, organism-based; set-up: dose 30 mg/kg, route oral; conditions: read-out: Drug uptake
Outline: (§2)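 Collagen-arthritic Lewis rats given 3, 10 or 30 mg/kg p.o. once daily from day 15; blood levels measured on day 18 (third day of treatment) at 4, 8 and 24 h after dosing.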

[3] = target: Voltage-gated inwardly rectifying potassium channel KCNH2 (Homo sapiens, UniProt Q12809); test: Inhibition of human ERG expressed in CHO cells by automated Qpatch clamp assay; assay type: cell-based
[4] = Drug uptake in blood of Lewis rat collagen-induced arthritis model at 3 mg/kg, po qd administered on day 15 post immunization measured at 4 hrs on day 18; assay type: ADME, organism-based; set-up: dose 3 mg/kg, route oral; conditions: read-out: Drug uptake; outline: as §2
[5] = target: STE20-like serine/threonine-protein kinase (Homo sapiens, UniProt Q9H2G2); test: Competitive binding affinity to human SLK
[6] = target: Serine/threonine-protein kinase PAK 6 (Homo sapiens, UniProt Q9NQU5); test: Competitive binding affinity to human PAK6
Rattus norvegicus [7] = test: Antiarthritic activity in Lewis rat collagen-induced arthritis model assessed as reduction of inflammatory cell infiltration in hind paw at 3 to 30 mg/kg, po qd administered on day 15 post immunization measured after day 28 by Giemsa/safranin O staining-based assay; assay type: functional, organism-based
Outline: (§3)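 Female Lewis rats (140−160 g), arthritis induced by porcine collagen immunization (day 0) and boost (day 7); rats with swollen joints randomized, dosed orally once daily from day 15 to day 28. Hind paws taken on day 28, fixed in 10% buffered formalin for 48 h, decalcified over 16 days, paraffin-embedded; 3 μm sections stained with Giemsa and safranin O and scored.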

[8] = target: T1, Tyrosine-protein kinase ZAP-70 (Homo sapiens, UniProt P43403); test: Competitive binding affinity to human ZAP70
T1 sequence (P43403 whole entry): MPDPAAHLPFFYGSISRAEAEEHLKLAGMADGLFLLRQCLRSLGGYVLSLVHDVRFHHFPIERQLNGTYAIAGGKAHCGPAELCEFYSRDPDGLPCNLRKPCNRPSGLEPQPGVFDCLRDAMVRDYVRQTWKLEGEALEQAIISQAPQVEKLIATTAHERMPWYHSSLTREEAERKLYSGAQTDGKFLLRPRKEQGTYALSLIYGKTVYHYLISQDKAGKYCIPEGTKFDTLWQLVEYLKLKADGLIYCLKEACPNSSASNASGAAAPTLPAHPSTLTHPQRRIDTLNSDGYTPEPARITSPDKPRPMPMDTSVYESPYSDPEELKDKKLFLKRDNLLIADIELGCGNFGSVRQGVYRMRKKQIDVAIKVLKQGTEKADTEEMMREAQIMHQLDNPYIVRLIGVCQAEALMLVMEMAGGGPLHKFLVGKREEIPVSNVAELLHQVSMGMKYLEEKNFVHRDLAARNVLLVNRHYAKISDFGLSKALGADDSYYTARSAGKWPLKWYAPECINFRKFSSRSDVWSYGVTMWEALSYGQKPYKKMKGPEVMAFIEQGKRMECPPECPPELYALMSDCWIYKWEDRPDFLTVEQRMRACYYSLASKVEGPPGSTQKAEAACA

[9] = Drug uptake in blood of Lewis rat collagen-induced arthritis model at 3 mg/kg, po qd administered on day 15 post immunization measured at 8 hrs on day 18; assay type: ADME, organism-based; set-up: dose 3 mg/kg, route oral; conditions: read-out: Drug uptake; outline: as §2
[10] = target: T2, Tyrosine-protein kinase SYK (Homo sapiens, UniProt P43405); test: Competitive binding affinity to human SYK
Outline: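 Kd was then determined for the kinases affected at that concentration.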

Rattus norvegicus [11] = species: Rattus norvegicus; test: Hepatotoxicity in rat assessed as bile plugs measured for 4 weeks by GLP study; assay type: toxicity, organism-based; conditions: in vivo, 672 h
Rattus norvegicus [12] = species: Rattus norvegicus; test: Hepatotoxicity in rat assessed as portal inflammation measured for 4 weeks by GLP study; assay type: toxicity, organism-based; conditions: in vivo, 672 h
Canis familiaris [13] = species: Canis familiaris; test: Toxicity in dog assessed as prolongation of QT interval by telemetry study; assay type: organism-based, Canis lupus familiaris; conditions: in vivo
[14] = target: Tyrosine-protein kinase JAK2 (Homo sapiens, UniProt O60674); test: Competitive binding affinity to human JAK2
[15] = target: T1, Tyrosine-protein kinase ZAP-70; test: Inhibition of human ZAP70
[16] = Volume of distribution at steady state in Sprague-Dawley rat at 1 mg/kg, iv and 3 mg/kg, po administered as cassette dosing; assay type: ADME, organism-based; conditions: in vivo, read-out: Vdss; outline: as §1
Rattus norvegicus [17] = species: Rattus norvegicus; test: Hepatotoxicity in rat assessed as single necrosis of hepatocytes measured for 4 weeks by GLP study; assay type: toxicity, organism-based, Hepatocyte; conditions: 672 h
[18] = Mean residence time in Sprague-Dawley rat at 1 mg/kg, iv and 3 mg/kg, po administered as cassette dosing; assay type: ADME, organism-based; conditions: in vivo; outline: as §1
Canis familiaris [19] = test: Dose normalized AUC in Beagle dog at 0.1 mg/kg, iv; assay type: ADME, organism-based, Canis lupus familiaris; set-up: dose 0.1 mg/kg, route intravenous; conditions: in vivo
Outline: (§4)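 One-in-one dosing in Beagle dogs: i.v. 0.1 mg/kg in NMP/PEG200 (3:7); p.o. 0.3 mg/kg in MC/water (0.5:99.5). Exposure values dose normalized.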

[20] = Clearance in Beagle dog at 0.1 mg/kg, iv and 0.3 mg/kg, po; assay type: ADME, organism-based, Canis lupus familiaris; conditions: in vivo; outline: as §4
Rattus norvegicus [21] = test: In vivo inhibition of Syk in Lewis rat assessed as reduction in FcgR-induced SLP76 phosphorylation in peripheral blood monocytes at 22 mg/kg, po measured after 24 hrs relative to vehicle-treated control; assay type: functional
Outline: (§5)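 Single oral dose of 22 mg/kg to Lewis rats; blood sampled at 2, 4 and 24 h after dosing for compound level and ex vivo FcγR-induced phospho-SLP76 in peripheral blood monocytes.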

[22] = Volume of distribution at steady state in Beagle dog at 0.1 mg/kg, iv and 0.3 mg/kg, po; assay type: ADME, organism-based, Canis lupus familiaris; conditions: in vivo, read-out: Vdss
Outline: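 Beagle dogs dosed one-in-one. The i.v. dose was 0.1 mg/kg in NMP/PEG200 (3:7), and the p.o. dose was 0.3 mg/kg in MC/water (0.5:99.5). Blood levels were followed after each route.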

Rattus norvegicus [23] = test: In vivo inhibition of Syk in Lewis rat assessed as reduction in FcgR-induced SLP76 phosphorylation in peripheral blood monocytes at 22 mg/kg, po measured after 2 hrs relative to vehicle-treated control; assay type: functional; outline: as §5
Rattus norvegicus [24] = test: Antiarthritic activity in Lewis rat collagen-induced arthritis model assessed as reduction of joint damage/erosions in hind paw at 3 to 30 mg/kg, po qd administered on day 15 post immunization measured after day 28 by Giemsa/safranin O staining-based assay; assay type: functional, organism-based; outline: as §3
[25] = Drug uptake in blood of Lewis rat collagen-induced arthritis model at 30 mg/kg, po qd administered on day 15 post immunization measured at 4 hrs on day 18; assay type: ADME, organism-based; set-up: dose 30 mg/kg, route oral; conditions: read-out: Drug uptake; outline: as §2
[26] = target: Interleukin-1 receptor-associated kinase 1 (Homo sapiens, UniProt P51617); test: Competitive binding affinity to human IRAK1
[27] = target: T2, Tyrosine-protein kinase SYK
[28] = Drug uptake in Lewis rat blood at 22 mg/kg, po measured after 4 hrs; assay type: ADME, organism-based; set-up: dose 22 mg/kg, route oral; conditions: read-out: Drug uptake; outline: as §5

Chain of Interleukin-1 receptor-associated kinase 1 (P51617 whole entry): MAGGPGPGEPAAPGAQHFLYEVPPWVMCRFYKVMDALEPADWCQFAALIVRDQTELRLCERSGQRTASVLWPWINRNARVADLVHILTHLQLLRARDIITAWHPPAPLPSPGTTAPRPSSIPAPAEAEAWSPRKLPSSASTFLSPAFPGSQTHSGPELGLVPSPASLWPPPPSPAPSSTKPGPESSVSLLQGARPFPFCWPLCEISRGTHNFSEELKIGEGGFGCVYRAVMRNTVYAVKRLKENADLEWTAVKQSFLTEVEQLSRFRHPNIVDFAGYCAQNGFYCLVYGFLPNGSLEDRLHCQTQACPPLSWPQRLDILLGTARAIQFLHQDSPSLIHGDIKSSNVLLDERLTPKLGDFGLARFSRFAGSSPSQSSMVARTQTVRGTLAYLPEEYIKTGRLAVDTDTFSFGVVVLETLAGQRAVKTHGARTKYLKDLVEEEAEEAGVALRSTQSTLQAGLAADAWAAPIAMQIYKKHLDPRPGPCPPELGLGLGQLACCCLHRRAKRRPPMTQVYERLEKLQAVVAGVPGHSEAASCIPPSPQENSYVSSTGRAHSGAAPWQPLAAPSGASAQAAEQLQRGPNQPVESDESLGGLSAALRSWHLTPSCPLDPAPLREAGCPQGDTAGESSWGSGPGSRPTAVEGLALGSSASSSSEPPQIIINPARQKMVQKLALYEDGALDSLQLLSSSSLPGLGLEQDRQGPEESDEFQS
Chain of Tyrosine-protein kinase JAK2 (O60674 whole entry): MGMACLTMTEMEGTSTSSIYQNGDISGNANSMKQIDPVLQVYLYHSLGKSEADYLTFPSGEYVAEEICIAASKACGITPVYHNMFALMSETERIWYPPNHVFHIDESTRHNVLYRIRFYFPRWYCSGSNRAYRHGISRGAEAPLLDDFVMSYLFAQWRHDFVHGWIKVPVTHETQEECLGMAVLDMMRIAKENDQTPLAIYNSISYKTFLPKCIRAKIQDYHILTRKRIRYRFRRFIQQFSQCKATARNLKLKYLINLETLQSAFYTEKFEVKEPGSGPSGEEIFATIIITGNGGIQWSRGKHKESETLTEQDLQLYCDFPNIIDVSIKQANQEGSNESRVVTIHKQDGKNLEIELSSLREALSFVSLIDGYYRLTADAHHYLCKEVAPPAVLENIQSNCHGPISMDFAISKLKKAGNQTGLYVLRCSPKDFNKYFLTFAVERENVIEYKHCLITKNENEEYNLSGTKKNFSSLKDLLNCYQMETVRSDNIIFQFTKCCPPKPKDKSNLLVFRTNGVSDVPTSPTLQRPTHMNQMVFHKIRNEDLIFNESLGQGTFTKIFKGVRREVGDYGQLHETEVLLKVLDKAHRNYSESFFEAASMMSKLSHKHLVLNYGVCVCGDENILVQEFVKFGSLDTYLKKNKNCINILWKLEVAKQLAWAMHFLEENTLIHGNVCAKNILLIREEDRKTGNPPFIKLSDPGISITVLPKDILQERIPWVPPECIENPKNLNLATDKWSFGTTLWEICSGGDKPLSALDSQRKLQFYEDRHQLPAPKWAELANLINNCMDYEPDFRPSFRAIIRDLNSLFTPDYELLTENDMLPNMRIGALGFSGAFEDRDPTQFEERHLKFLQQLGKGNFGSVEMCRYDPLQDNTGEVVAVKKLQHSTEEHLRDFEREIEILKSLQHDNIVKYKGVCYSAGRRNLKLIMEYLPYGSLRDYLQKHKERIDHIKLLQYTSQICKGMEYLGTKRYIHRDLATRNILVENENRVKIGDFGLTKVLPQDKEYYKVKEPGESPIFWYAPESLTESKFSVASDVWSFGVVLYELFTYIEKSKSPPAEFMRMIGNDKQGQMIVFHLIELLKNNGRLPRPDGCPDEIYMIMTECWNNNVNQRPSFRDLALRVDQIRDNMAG
Chain of STE20-like serine/threonine-protein kinase (Q9H2G2 whole entry): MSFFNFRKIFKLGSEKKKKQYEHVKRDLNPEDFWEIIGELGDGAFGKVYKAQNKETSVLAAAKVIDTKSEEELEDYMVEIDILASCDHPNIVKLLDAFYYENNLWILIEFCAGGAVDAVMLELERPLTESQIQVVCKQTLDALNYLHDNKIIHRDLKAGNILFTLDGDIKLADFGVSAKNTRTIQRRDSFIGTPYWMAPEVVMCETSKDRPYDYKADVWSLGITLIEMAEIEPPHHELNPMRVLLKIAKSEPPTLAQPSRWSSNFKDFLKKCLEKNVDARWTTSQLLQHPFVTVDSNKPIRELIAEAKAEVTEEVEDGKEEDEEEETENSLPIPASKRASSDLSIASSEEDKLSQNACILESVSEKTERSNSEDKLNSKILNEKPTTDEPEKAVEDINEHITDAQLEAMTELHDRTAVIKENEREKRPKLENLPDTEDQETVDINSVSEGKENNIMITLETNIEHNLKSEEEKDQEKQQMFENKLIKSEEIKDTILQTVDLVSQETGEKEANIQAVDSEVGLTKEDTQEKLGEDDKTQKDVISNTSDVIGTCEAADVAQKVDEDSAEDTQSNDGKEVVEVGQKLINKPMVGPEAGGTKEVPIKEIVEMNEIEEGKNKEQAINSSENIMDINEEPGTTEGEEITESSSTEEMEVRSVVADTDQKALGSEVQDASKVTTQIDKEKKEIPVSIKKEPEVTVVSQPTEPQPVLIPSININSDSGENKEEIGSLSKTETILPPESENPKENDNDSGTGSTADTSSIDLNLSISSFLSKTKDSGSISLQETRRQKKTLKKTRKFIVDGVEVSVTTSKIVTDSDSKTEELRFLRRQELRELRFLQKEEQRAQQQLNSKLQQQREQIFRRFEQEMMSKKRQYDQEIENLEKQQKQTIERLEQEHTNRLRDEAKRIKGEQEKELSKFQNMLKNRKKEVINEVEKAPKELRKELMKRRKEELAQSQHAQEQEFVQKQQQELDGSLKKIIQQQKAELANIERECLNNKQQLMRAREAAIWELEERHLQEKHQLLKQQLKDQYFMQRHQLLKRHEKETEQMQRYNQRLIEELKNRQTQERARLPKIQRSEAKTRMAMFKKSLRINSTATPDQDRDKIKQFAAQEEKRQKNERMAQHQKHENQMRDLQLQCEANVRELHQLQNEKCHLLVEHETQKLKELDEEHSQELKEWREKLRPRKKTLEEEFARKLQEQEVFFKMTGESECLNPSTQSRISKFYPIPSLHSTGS
Chain of Serine/threonine-protein kinase PAK 6 (Q9NQU5 whole entry): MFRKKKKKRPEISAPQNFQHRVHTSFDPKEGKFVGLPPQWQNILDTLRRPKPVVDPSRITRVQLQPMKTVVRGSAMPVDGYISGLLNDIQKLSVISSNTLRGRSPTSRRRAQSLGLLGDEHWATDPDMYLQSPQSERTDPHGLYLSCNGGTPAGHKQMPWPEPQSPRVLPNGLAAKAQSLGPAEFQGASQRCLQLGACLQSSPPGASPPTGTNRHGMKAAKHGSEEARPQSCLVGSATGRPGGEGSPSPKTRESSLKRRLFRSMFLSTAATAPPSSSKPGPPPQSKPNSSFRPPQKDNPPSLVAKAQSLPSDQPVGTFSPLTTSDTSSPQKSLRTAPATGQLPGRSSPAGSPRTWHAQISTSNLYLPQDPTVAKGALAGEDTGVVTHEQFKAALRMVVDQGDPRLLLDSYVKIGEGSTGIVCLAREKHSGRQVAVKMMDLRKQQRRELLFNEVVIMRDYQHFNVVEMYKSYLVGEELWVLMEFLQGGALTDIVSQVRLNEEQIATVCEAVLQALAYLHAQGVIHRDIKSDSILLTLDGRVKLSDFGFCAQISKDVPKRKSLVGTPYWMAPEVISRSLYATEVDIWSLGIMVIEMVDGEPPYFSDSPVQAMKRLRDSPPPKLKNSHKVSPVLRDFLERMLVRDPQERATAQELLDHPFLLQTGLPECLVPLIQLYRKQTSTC
Chain of Voltage-gated inwardly rectifying potassium channel KCNH2 (Q12809 whole entry): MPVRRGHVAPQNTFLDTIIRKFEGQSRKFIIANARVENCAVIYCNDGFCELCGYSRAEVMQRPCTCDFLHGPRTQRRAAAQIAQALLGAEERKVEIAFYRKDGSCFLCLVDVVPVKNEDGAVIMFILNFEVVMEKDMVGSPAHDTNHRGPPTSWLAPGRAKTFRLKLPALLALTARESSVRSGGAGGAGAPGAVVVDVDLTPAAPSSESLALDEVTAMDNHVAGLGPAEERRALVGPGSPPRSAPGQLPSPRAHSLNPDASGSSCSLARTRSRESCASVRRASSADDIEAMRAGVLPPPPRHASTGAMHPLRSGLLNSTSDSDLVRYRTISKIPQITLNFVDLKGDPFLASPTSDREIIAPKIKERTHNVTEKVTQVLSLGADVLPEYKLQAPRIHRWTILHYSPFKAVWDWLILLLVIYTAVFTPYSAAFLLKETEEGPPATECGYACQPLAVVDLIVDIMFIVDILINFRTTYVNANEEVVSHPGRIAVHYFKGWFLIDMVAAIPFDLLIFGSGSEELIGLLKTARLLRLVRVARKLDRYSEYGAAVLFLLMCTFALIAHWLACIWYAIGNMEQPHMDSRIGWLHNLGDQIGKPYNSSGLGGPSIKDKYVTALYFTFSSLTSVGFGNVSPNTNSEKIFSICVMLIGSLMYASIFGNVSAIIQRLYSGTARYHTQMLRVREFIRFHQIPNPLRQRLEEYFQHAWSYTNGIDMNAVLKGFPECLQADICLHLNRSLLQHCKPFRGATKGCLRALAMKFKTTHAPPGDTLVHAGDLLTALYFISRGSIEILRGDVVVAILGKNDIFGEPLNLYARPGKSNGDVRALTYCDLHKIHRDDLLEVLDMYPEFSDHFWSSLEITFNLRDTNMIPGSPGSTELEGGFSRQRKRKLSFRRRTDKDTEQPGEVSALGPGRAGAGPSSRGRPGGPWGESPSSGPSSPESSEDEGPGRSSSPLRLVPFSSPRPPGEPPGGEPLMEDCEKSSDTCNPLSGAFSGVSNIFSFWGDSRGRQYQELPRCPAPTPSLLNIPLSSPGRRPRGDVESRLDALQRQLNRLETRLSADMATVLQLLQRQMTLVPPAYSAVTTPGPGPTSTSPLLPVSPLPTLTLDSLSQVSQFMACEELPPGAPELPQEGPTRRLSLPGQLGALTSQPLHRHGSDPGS

## NC(=O)c1nnc(N[C@@H]2CCCC[C@@H]2N)nc1Nc1cccc2cc[nH]c12
[1]
  bioavailability: 60%
[2]
  concentration at 24 h: 461 nM
[3]
  IC50: 25900 nM
[4]
  concentration at 4 h: 126 nM
[5]
  Kd: 380 nM
[6]
  Kd: 110 nM
Rattus norvegicus [7]
  Activity: Active
[8]
  Kd: 65 nM
[9]
  concentration at 8 h: 65 nM
[10]
  Kd: 0.64 nM
Rattus norvegicus [11]
  Activity: Toxic
Rattus norvegicus [12]
  Activity: Toxic
Canis familiaris [13]
  Activity: Non-toxic
[14]
  Kd: 53 nM
[15]
  IC50: 251 nM
[16]
  Vd: 16.4 L/kg
Rattus norvegicus [17]
  Activity: Toxic
[18]
  MRT: 8.7 h
Canis familiaris [19]
  AUC/dose: 3414 nM·h
[20]
  clearance: 11 mL/min/kg
Rattus norvegicus [21]
  inhibition in vivo at 22 mg/kg: 45%
[22]
  Vd: 6.8 L/kg
Rattus norvegicus [23]
  inhibition in vivo at 22 mg/kg: 90%
Rattus norvegicus [24]
  Activity: Active
[25]
  concentration at 4 h: 2890 nM
[26]
  Kd: 67 nM
[27]
  IC50: 35 nM
[28]
  concentration at 4 h: 1100 nM
